CHO-K1 Ca antag: M1 antagonist counterscreen hit in parental CHO-K1 cells; ATP-induced calcium, Fluo-8 fluorescence; inhibition, % at 3 µM; 360,000 compounds, 0.6% hits;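 active = inhibition above a per-plate cutoff, the plate's mean sample inhibition plus 3 SD, cut at about 24% in these data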
OX1R antag-1: blocks the human orexin 1 receptor | inhibition, % at 5 µM | CHO/OX1R cells, Fluo-8 calcium fluorescence, orexin A | O43613 | AID 434989 | 330,000 compounds, 0.43% hits;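 active = inhibition above its plate's threshold, mean inhibition of all tested compounds on the plate plus 3 SD, cut at about 37% in these data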
Target sequence (O43613 whole entry, looked up): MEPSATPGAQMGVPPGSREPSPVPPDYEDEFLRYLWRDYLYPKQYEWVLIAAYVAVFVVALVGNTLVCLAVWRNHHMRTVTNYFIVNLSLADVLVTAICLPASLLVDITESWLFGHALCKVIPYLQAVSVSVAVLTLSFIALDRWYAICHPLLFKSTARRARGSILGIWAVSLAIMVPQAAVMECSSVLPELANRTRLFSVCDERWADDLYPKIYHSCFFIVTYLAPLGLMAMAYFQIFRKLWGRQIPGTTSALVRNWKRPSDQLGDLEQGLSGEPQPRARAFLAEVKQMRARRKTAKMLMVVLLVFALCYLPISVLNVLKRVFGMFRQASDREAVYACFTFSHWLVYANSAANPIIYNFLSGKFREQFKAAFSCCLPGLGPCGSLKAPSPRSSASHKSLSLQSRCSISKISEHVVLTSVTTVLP
CHO-K1 Ca PAM: nonselective activator or artifact in parental CHO-K1 calcium assay. ATP EC20, Fluo-8 calcium fluorescence; 0% at ATP EC20, 100% at ATP max. activation, % at 3 µM. 360,000 compounds, 0.02% hits. AID 602247;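 active = activation above the run cutoff, the mean activation of all test compounds plus 3 SD, cut at about 40% in these data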;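 note: peak over basal fluorescence ratio in a 140 s read after ATP addition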
OX1R antag-2: antagonists of human orexin 1 receptor (OX1R); AID 485270; OX1R-expressing cells, FRET antagonist read-out; inhibition, % at 6.6 µM; O43613; 330,000 compounds, 1.8% hits; in the data active = inhibition mostly above about 38%, no sharp cut-off; inactive = mostly below about 40%
CHO parental Ca: signal in parental CHO cells, OX1R antagonist counter-screen; inhibition, % at 5.6 µM; parental CHO-K1, ATP-induced calcium, Fluo-8 fluorescence; 330,000 compounds, 0.63% hits; AID 463079;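 active = inhibition above that plate's mean sample inhibition plus 3 SD, cut at about 26% in these data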
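material = parental CHO cells | also added = ATP as calcium-mobilizing challenge | dosing = single point at 5.6 µM | detection = intracellular calcium via Fluo-8 no-wash fluorescent dye | read-out = % inhibition | benchmarks = low control ATP plus DMSO, high control DMSO only | repeats = one well per compound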
CHO-K1 Ca ag: counter-screen for M1 agonists: effect in parental CHO-K1 cells. Fluo-8 calcium fluorescence; scaled to maximal ATP response, vehicle zero. activation, % at 3 µM. 360,000 compounds, 0.48% hits; in the data active = activation above about 15%;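 note: untransfected CHO-K1 host cells lacking M1 receptor as counterscreen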
Numbers stand for hits. Compounds with a hit are over-represented: about 2.9% of the library has one in this group of screens.

What do the screens show for `O=C(COC(=O)c1ccc(S(=O)(=O)N2CCOCC2)cc1)NCc1ccco1`?
CHO-K1 Ca antag: inactive; CHO-K1 Ca PAM: inactive; CHO-K1 Ca ag: inactive

Results for CC(C)[C@H](NC(=O)c1c(F)cccc1F)C(=O)Nc1cccc(Br)c1 ?
CHO-K1 Ca antag: inactive; OX1R antag-1: inactive; CHO-K1 Ca PAM: inactive; OX1R antag-2: inactive; CHO parental Ca: inactive; CHO-K1 Ca ag: 19

Results for COc1ccc(CN(CC(=O)NCc2ccc(F)cc2)C(=O)CCC(=O)Nc2cc(C)ccn2)cc1 ?
CHO-K1 Ca antag: inactive; OX1R antag-1: inactive; CHO-K1 Ca PAM: inactive; OX1R antag-2: inactive; CHO parental Ca: inactive; CHO-K1 Ca ag: inactive

What do the screens show for `O=C(Cn1ncc2c1-c1ccccc1OC2)N(Cc1ccco1)C1CCCCC1`?
CHO-K1 Ca antag: inactive; OX1R antag-1: inactive; CHO-K1 Ca PAM: inactive; OX1R antag-2: 37.0; CHO parental Ca: inactive; CHO-K1 Ca ag: inactive

What do the screens show for `Cc1ccc(/C=N/NC(=O)c2nnn(-c3nonc3N)c2-c2ccc3c(c2)OCO3)s1`?
CHO-K1 Ca antag: inactive; OX1R antag-1: inactive; CHO-K1 Ca PAM: inactive; OX1R antag-2: 43; CHO parental Ca: inactive; CHO-K1 Ca ag: 22

What do the screens show for `Cc1c(N=C2N=C(NC(=O)c3ccc(F)cc3)c3ccccc32)c(=O)n(-c2ccccc2)n1C`?
CHO-K1 Ca antag: inactive; OX1R antag-1: inactive; CHO-K1 Ca PAM: inactive; OX1R antag-2: inactive; CHO parental Ca: inactive; CHO-K1 Ca ag: inactive

What do the screens show for `COc1ccc(Cl)cc1S(=O)(=O)NC(C)C(=O)NCc1ccncc1` (centres undefined)?
CHO-K1 Ca antag: inactive; OX1R antag-1: inactive; CHO-K1 Ca PAM: inactive; OX1R antag-2: inactive; CHO parental Ca: inactive; CHO-K1 Ca ag: inactive

Results for O=C(O)Cc1csc2ccccc12 ?
CHO-K1 Ca antag: inactive; OX1R antag-1: inactive; CHO-K1 Ca PAM: inactive; OX1R antag-2: inactive; CHO parental Ca: inactive; CHO-K1 Ca ag: inactive

Results for CCOc1ccc(CCNC(=O)c2ccc3c(=O)[nH]c4c(C(=O)NC(C)C)sc(=S)n4c3c2)cc1 ?
CHO-K1 Ca antag: inactive; OX1R antag-1: inactive; CHO-K1 Ca PAM: inactive; OX1R antag-2: inactive; CHO parental Ca: inactive; CHO-K1 Ca ag: inactive

Results for CCn1c(CCC(=O)O)nc2cc(S(=O)(=O)N(C)C)ccc21 ?
CHO-K1 Ca antag: 30; OX1R antag-1: inactive; CHO-K1 Ca PAM: inactive; OX1R antag-2: inactive; CHO parental Ca: inactive; CHO-K1 Ca ag: inactive

How did O=C(NCc1ccco1)c1ccc2c(c1)C(=O)c1ccccc1-2 do in these assays?
CHO-K1 Ca antag: inactive; OX1R antag-1: inactive; CHO-K1 Ca PAM: inactive; OX1R antag-2: 37; CHO parental Ca: inactive; CHO-K1 Ca ag: inactive

What do the screens show for `COc1ccc(-n2c(C)cc(C(=O)COC(=O)Cn3cnc4ccccc43)c2C)cc1`?
CHO-K1 Ca antag: 33; OX1R antag-1: inactive; CHO-K1 Ca PAM: inactive; OX1R antag-2: inactive; CHO parental Ca: 34; CHO-K1 Ca ag: inactive

Results for CC(C)(C)c1nc(NC(=O)Nc2ccccc2)sc1Br ?
CHO-K1 Ca antag: inactive; OX1R antag-1: 60.0; CHO-K1 Ca PAM: inactive; OX1R antag-2: inactive; CHO parental Ca: 47.3; CHO-K1 Ca ag: inactive

What do the screens show for `Cc1oc(-c2ccc(Cl)cc2)nc1CS(=O)CC(=O)NCCN1CCCC1` (centres undefined)?
CHO-K1 Ca antag: 25; OX1R antag-1: inactive; CHO-K1 Ca PAM: inactive; OX1R antag-2: inactive; CHO parental Ca: inactive; CHO-K1 Ca ag: inactive

What do the screens show for `CCc1ccc(NC(=O)C2CCN(c3ncnc4c3nc3n4CCCCC3)CC2)cc1`?
CHO-K1 Ca antag: inactive; OX1R antag-1: inactive; CHO-K1 Ca PAM: inactive; OX1R antag-2: inactive; CHO parental Ca: inactive; CHO-K1 Ca ag: inactive

Results for CN1CCN(C(=O)CCN2C(=O)c3ccccc3S2(=O)=O)CC1 ?
CHO-K1 Ca antag: inactive; OX1R antag-1: inactive; CHO-K1 Ca PAM: inactive; OX1R antag-2: inactive; CHO parental Ca: inactive; CHO-K1 Ca ag: inactive

How did O=[N+]([O-])c1ccc(N2CCN(CCO)CC2)c2ncccc12 do in these assays?
CHO-K1 Ca antag: inactive; OX1R antag-1: inactive; CHO-K1 Ca PAM: inactive; OX1R antag-2: inactive; CHO parental Ca: inactive; CHO-K1 Ca ag: inactive

What do the screens show for `COc1ccc(NC(=O)c2ccncc2)cc1S(=O)(=O)N1CCCCC1`?
CHO-K1 Ca antag: inactive; CHO-K1 Ca PAM: inactive; CHO-K1 Ca ag: inactive

Results for COCC(=O)N(Cc1cc2cccc(C)c2[nH]c1=O)c1ccccc1 ?
CHO-K1 Ca antag: inactive; OX1R antag-1: inactive; CHO-K1 Ca PAM: inactive; OX1R antag-2: inactive; CHO parental Ca: inactive; CHO-K1 Ca ag: inactive

How did CCC1CCCCN1C(=O)COC(=O)c1cc(=O)[nH]c2ccccc12 (centres undefined) do in these assays?
CHO-K1 Ca antag: inactive; OX1R antag-1: inactive; CHO-K1 Ca PAM: inactive; OX1R antag-2: 25; CHO parental Ca: inactive; CHO-K1 Ca ag: inactive

Results for CNC(=O)N1c2ccccc2CCc2ccccc21 ?
CHO-K1 Ca antag: inactive; OX1R antag-1: inactive; CHO-K1 Ca PAM: inactive; OX1R antag-2: inactive; CHO parental Ca: inactive; CHO-K1 Ca ag: inactive

Results for C=CCOc1cccc(C(=O)N2CCCC(Nc3ccc4c(c3)OCCO4)C2)c1 (centres undefined) ?
CHO-K1 Ca antag: 56.9; OX1R antag-1: inactive; CHO-K1 Ca PAM: inactive; OX1R antag-2: inactive; CHO parental Ca: inactive; CHO-K1 Ca ag: inactive

How did Cc1cccc(NC(=O)C2CCCCN2S(=O)(=O)c2ccccc2)c1C (centres undefined) do in these assays?
CHO-K1 Ca antag: inactive; OX1R antag-1: inactive; CHO-K1 Ca PAM: inactive; OX1R antag-2: 32.6; CHO parental Ca: inactive; CHO-K1 Ca ag: inactive

What do the screens show for `Cc1ccc(NC(=O)CN(C)S(=O)(=O)c2cccc3nsnc23)cc1C`?
CHO-K1 Ca antag: inactive; OX1R antag-1: inactive; CHO-K1 Ca PAM: inactive; OX1R antag-2: inactive; CHO parental Ca: inactive; CHO-K1 Ca ag: inactive

How did O=C(NCCn1cc(SCc2ccc(F)cc2)c2ccccc21)c1ccccc1F do in these assays?
CHO-K1 Ca antag: inactive; OX1R antag-1: inactive; CHO-K1 Ca PAM: inactive; OX1R antag-2: inactive; CHO parental Ca: 71; CHO-K1 Ca ag: inactive

Results for CN(CC(=O)Nc1ccc(F)c(F)c1)S(=O)(=O)c1cccc2nsnc12 ?
CHO-K1 Ca antag: inactive; OX1R antag-1: inactive; CHO-K1 Ca PAM: inactive; OX1R antag-2: 63; CHO parental Ca: inactive; CHO-K1 Ca ag: inactive

What do the screens show for `COC(=O)c1ccc(SCC(=O)NC2CCCC2)c([N+](=O)[O-])c1`?
CHO-K1 Ca antag: inactive; OX1R antag-1: inactive; CHO-K1 Ca PAM: inactive; OX1R antag-2: inactive; CHO parental Ca: inactive; CHO-K1 Ca ag: inactive

Results for COc1cc(/C=C2\SC(=S)N(NS(=O)(=O)c3ccccc3)C2=O)ccc1O ?
CHO-K1 Ca antag: inactive; OX1R antag-1: inactive; CHO-K1 Ca PAM: inactive; OX1R antag-2: inactive; CHO parental Ca: 44; CHO-K1 Ca ag: 16

How did CCOP(=O)(OCC)c1nc(Cc2ccccc2)oc1NCc1ccccc1 do in these assays?
CHO-K1 Ca antag: inactive; OX1R antag-1: inactive; CHO-K1 Ca PAM: inactive; OX1R antag-2: inactive; CHO parental Ca: inactive; CHO-K1 Ca ag: inactive

What do the screens show for `CC1(C)CC[C@]2(C(=O)O)[C@H](O)C[C@]3(C)C(=CCC4[C@@]5(C)C[C@H](O)[C@H](O)[C@@](C)(CO)C5CC[C@]43C)[C@@H]2C1` (some centres undefined)?
CHO-K1 Ca antag: inactive; OX1R antag-1: inactive; CHO-K1 Ca PAM: inactive; OX1R antag-2: inactive; CHO parental Ca: 74; CHO-K1 Ca ag: inactive

What do the screens show for `CCC(C)c1ccccc1N1CC(C(=O)Nc2ccc(C)c(S(=O)(=O)N3CCOCC3)c2)CC1=O` (centres undefined)?
CHO-K1 Ca antag: inactive; OX1R antag-1: inactive; CHO-K1 Ca PAM: inactive; OX1R antag-2: inactive; CHO parental Ca: inactive; CHO-K1 Ca ag: inactive
